# Reference: ChEMBL document CHEMBL3351584, “Binding mode and potency of N-indolyloxopyridinyl-4-aminopropanyl-based inhibitors targeting Trypanosoma cruzi CYP51” (J Med Chem, 2014)
# Columns and labels:
# Assay type in all cases: ADME, organism-based
# [1] = AUClast in Swiss Webster mouse at 25 mg/kg, po administered as single dose by LC-MS/MS method; set-up: dose 25 mg/kg, route oral, time 0 - last; details: plasma
# Procedure, shortened: (§1)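 Eight-week-old female Swiss Webster mice (n = 3 per compound) given one oral gavage dose of 25 mg/kg, formulated at 5 mg/mL in 20% Kolliphor/80% water. Plasma sampled at about 0.25, 0.5, 1, 2, 4, 6, 8, 12 and 24 h, precipitated with 5× v/v acetonitrile, filtered 0.2 μm and quantified by LC–MS/MS. Parameters calculated from plasma concentration–time curves, averaged over three mice.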
# [2] = Tmax in Swiss Webster mouse at 25 mg/kg, po administered as single dose by LC-MS/MS method; set-up: dose 25 mg/kg, route oral; details: in vivo; procedure, shortened: as §1
# [3] = Cmax in Swiss Webster mouse at 25 mg/kg, po administered as single dose by LC-MS/MS method; set-up: dose 25 mg/kg, route oral; details: in vivo; procedure, shortened: as §1
# Mus musculus = assay: Volume of distribution in Swiss Webster mouse at 25 mg/kg, po administered as single dose by LC-MS/MS method; set-up: dose 25 mg/kg, route oral; details: in vivo; procedure, shortened: as §1
# Homo sapiens = species: Homo sapiens; assay: Volume of distribution in human; details: in vivo
AUC(0-t) [1],Tmax [2],Cmax [3],Vd (Mus musculus),SMILES,Vd (Homo sapiens)
22.5 µM·h,4.67 h,1850 nM,3.97 L/kg,O=C(N[C@H](Cc1c[nH]c2ccccc12)C(=O)Nc1ccncc1)c1ccc(N2CCN(c3cc(Cl)cc(Cl)c3)CC2)cc1F,–
19 µM·h,3.33 h,1800 nM,3.44 L/kg,Cc1ccc(Cl)cc1N1CCN(c2ccc(C(=O)N[C@H](Cc3c[nH]c4ccccc34)C(=O)Nc3ccncc3)c(F)c2)CC1,–
–,–,–,–,CC[C@@H]([C@H](C)O)n1ncn(-c2ccc(N3CCN(c4ccc(OC[C@@H]5CO[C@@](Cn6cncn6)(c6ccc(F)cc6F)C5)cc4)CC3)cc2)c1=O [POSACONAZOLE],5 L/kg
